Data set [1] concerns Rattus norvegicus. Description: Antihypertensive activity in spontaneously hypertensive Wistar kyoto rat assessed as reduction in systolic arterial pressure at 10 mg/kg, ip administered for 6 hrs and measured every 30 mins post treatment by tail-cuff method. The data set is classed as functional. In a few lines: (§1)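 Male SHRs (8 weeks, 300 ± 25 g; 6 per group), given compound intraperitoneally once daily at 8 am in 0.5% (w/v) sodium carboxymethyl cellulose/DMSO 3/1 (v/v), 2 mL·kg⁻¹. Vehicle-treated SHR and WKY controls. SBP, DBP and heart rate were measured by tail-cuff on awake, restrained rats before dosing, then every 30 min for 6 h. Values are mean ± SD of four independent experiments.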

Data set [2] concerns Rattus norvegicus. Kind of data set: Antihypertensive activity in spontaneously hypertensive Wistar kyoto rat assessed as reduction in diastolic arterial pressure at 10 mg/kg, ip administered for 6 hrs and measured every 30 mins post treatment by tail-cuff method. The class given is functional. In a few lines: as §1
For data set [3], the system named is H9c2. Description: Cytotoxicity against rat H9c2 cells assessed as reduction in cell viability at 10 to 80 uM incubated for 24 hrs. The data set is classed as cell-based. The note with it: h9c2, 24 h. In a few lines: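 Rat cardiac H9c2 cells were grown in DMEM with 10% FBS and penicillin/streptomycin at 37 °C and 5% CO₂. They were seeded at 5×10⁴ cells/mL and allowed to adhere for 8 h. Cells were exposed to 10, 40 or 80 µM compound for 24 h, and survival was compared with untreated cells.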

For data set [4], the system named is H9c2. Kind of data set: Cytoprotective activity against H2O2-induced toxicity in rat H9c2 cells assessed as increase in cell repair at 10 to 80 uM pretreated with compound followed by H2O2 addition and measured after 1 to 8 hrs by giemsa staining based microscopic method. The class given is functional. In a few lines: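 H9c2 cells were injured with H₂O₂ (400 µM) for 1, 4 or 8 h to give light, medium and heavy damage, in the presence of compound at 10–80 µM. Acetaminophen or ibuprofen served as controls. Viability was measured as mean ± SD of three experiments. SOD and MDA contents were measured as mean ± SD of four experiments. Morphology was assessed by Giemsa staining under light microscopy.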

Data set [5] is described as follows: Toxicity in Wistar kyoto rat assessed as hyperemia in gastrointestinal tissue at 6.1 mg/kg, ip administered for 14 days by H and E staining based optical microscopic method. The data set is classed as organism-based. The settings on record: in vivo, 336 h. In a few lines:
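WKY rats (3 per group) were dosed for 14 days with ibuprofen at 6.1 mg·kg⁻¹ per day or test compound at 10 mg·kg⁻¹. Rats were killed by cervical dislocation after ether anaesthesia. Stomach and intestine were cut into 5–10 µm sections, HE-stained and examined by optical microscopy.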

A short description of data set [6]: Toxicity in Wistar kyoto rat assessed as inflammatory cell infiltration in gastric mucosa at 6.1 mg/kg, ip administered for 14 days by H and E staining based optical microscopic method. The data set is classed as organism-based. The settings on record: in vivo, 336 h. In a few lines: (§2)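 WKY rats, 3 per group, were dosed for 14 days, with the compound at 10 mg/kg per dose and the ibuprofen comparator at 6.1 mg/kg. Rats were anaesthetised with ether and killed by cervical dislocation. Stomach and intestine were sectioned at 5-10 µm, stained with haematoxylin and eosin, and examined by optical microscopy.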

The nature of data set [7]: Toxicity in Wistar kyoto rat assessed as swollen gastric mucosal cells at 6.1 mg/kg, ip administered for 14 days by H and E staining based optical microscopic method. The class given is organism-based. The note with it: in vivo, 336 h. In a few lines: as §2
Data set [8] can be described thus: Toxicity in Wistar kyoto rat assessed as hyperemia in intestinal mucosa at 6.1 mg/kg, ip administered for 14 days by H and E staining based optical microscopic method. The settings on record: in vivo, 336 h. The class given is organism-based. In a few lines:
as §2

Data set [9] can be described thus: Toxicity in Wistar kyoto rat assessed as inflammatory cell infiltration in gastrointestinal tissue at 6.1 mg/kg, ip administered for 14 days by H and E staining based optical microscopic method. The data set is classed as organism-based. The note with it: in vivo, 336 h. In a few lines: as §2
Data set [10] is described as follows: Toxicity in Wistar kyoto rat assessed as intestinal mucosal edema at 6.1 mg/kg, ip administered for 14 days by H and E staining based optical microscopic method. The settings on record: in vivo, 336 h. The data set is classed as organism-based. In a few lines: as §2
Data set [11] in a line: Cardiotoxicity in SHR rat assessed as neatly arranged myocardial fibers at 10 mg/kg, ip administered for 14 days by H and E staining based microscopic assay. The data set is classed as toxicity, organism-based. The note with it: in vivo, 336 h. In a few lines:
(§3)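 SHRs were given 10 mg·kg⁻¹ intraperitoneally per day for 14 consecutive days, with an ibuprofen comparator and a normal control. Myocardial tissue was then removed. Sections were HE-stained for light microscopy and also examined by transmission electron microscopy at 6000, 10000 and 20000-fold.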

Data set [12] can be described thus: Cardiotoxicity in SHR rat assessed as appearance of myocardial interstitial collagen fibers at 10 mg/kg, ip administered for 14 days by H and E staining based microscopic assay. The data set is classed as toxicity, organism-based. The note with it: in vivo, 336 h. In a few lines: as §3
The nature of data set [13]: Cardiotoxicity in SHR rat assessed as coarser myocardial fiber formation at 10 mg/kg, ip administered for 14 days by H and E staining based microscopic assay. The class given is toxicity, organism-based. The settings on record: in vivo, 336 h. In a few lines:
as §3

Data set [14] can be described thus: Cardiotoxicity in SHR rat assessed as increase in muscle bundle gaps at 10 mg/kg, ip administered for 14 days by H and E staining based microscopic assay. The class given is toxicity, organism-based. The settings on record: in vivo, 336 h. In a few lines:
as §3

Data set [15] in a line: Cardiotoxicity in SHR rat assessed as reduction in muscle bundle gaps at 10 mg/kg, ip administered for 14 days by H and E staining based microscopic assay. The data set is classed as toxicity, organism-based. The note with it: in vivo, 336 h. In a few lines: as §3
The nature of data set [16]: Cardiotoxicity in SHR rat assessed as collagen fibers stained in interstitium at 10 mg/kg, ip administered for 14 days by H and E staining based microscopic assay. The data set is classed as toxicity, organism-based. The settings on record: in vivo, 336 h. In a few lines:
as §3

The subject of data set [17] is Rattus norvegicus. Kind of data set: Cardioprotective activity in SHR rat assessed as swollen myocardial interstitial vascular at 10 mg/kg, ip administered for 14 days by TEM analysis. The data set is classed as functional, organism-based. In a few lines:
as §3

Data set [18] concerns Rattus norvegicus. Description: Cardioprotective activity in SHR rat assessed as loosen myocardial fibers at 10 mg/kg, ip administered for 14 days by TEM analysis. The data set is classed as functional, organism-based. In a few lines:
as §3

Data set [19] deals with Rattus norvegicus. Kind of data set: Cardioprotective activity in SHR rat assessed as myocardial fibrous submucosal swelling at 10 mg/kg, ip administered for 14 days by TEM analysis. The class given is functional, organism-based. In a few lines:
as §3

The subject of data set [20] is Rattus norvegicus. Description: Cardioprotective activity in SHR rat assessed as myocardial fiber melting at 10 mg/kg, ip administered for 14 days by TEM analysis. The class given is functional, organism-based. In a few lines: as §3
For data set [21], the system named is Rattus norvegicus. Kind of data set: Cardioprotective activity in SHR rat assessed as myocardial contraction band formation at 10 mg/kg, ip administered for 14 days by TEM analysis. The class given is functional, organism-based. In a few lines:
as §3

In data set [22] the test system is Rattus norvegicus. Kind of data set: Cardioprotective activity in SHR rat assessed as myocardial disk dissociation at 10 mg/kg, ip administered for 14 days by TEM analysis. The class given is functional, organism-based. In a few lines: as §3
The subject of data set [23] is Rattus norvegicus. Description: Cardioprotective activity in SHR rat assessed as swollen myocardial mitochondria at 10 mg/kg, ip administered for 14 days by TEM analysis. The data set is classed as functional, organism-based. In a few lines:
as §3

For data set [24], the system named is Rattus norvegicus. Kind of data set: Cardioprotective activity in SHR rat assessed as ventricular pumping dysfunction at 10 mg/kg, ip administered for 14 days by TEM analysis. The data set is classed as functional, organism-based. In a few lines:
as §3

Calls of active or inactive are those of the source. No cut-off for these calls is given here.

On to `COC(=O)C1=C(C)NC(C)=C(C(=O)OC)C1c1ccccc1[N+](=O)[O-]`, for which the outcome with Rattus norvegicus [1] and in the data set on Rattus norvegicus [2] was inactive.
In the case of `C[C@H](CS)C(=O)N1CCC[C@H]1C(=O)O`, the result with Rattus norvegicus [1] and in the data set with Rattus norvegicus [2] was inactive.
For `CC(=O)Nc1ccc(O)cc1` [ACETAMINOPHEN], the Activity result with H9c2 [3] is “Non-Toxic”. In addition, in the data set on H9c2 [4], the outcome was Active.
As for `CC(C)Cc1ccc(C(C)C(=O)O)cc1` (configuration not stated) [IBUPROFEN], the Activity entry in [5], in data set [6], in data set [7], in [8], in data set [9] and in data set [10] was “Toxic” in each case. Moreover, the Activity result in the data set with H9c2 [3] is “Non-Toxic”; in [11] it was “Non-Toxic”; in data set [12], “Active”; in data set [13] it was “Active”; in data set [14], “Active”; in [15], “Active”. For the same compound, in [16], the result was Active. For the same compound, the outcome with Rattus norvegicus [17], in the data set with Rattus norvegicus [18], in the data set on Rattus norvegicus [19], in the data set with Rattus norvegicus [20], in the data set with Rattus norvegicus [21] and in the data set with Rattus norvegicus [22] was Active. Besides, the result in the data set on Rattus norvegicus [23] and in the data set on Rattus norvegicus [24] was Active.
